Measured values as given in paper PMC7299178 (Angewandte Chemie (International ed. in English), 2019).

Key:
thermolysin = thermolysin (Bacillus thermoproteolyticus, UniProt P00800)
[1] = Micelle size in water by TEM and DLS; type: physicochemical
How it was run: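 Test material was a linear-brush diblock copolymer (PMMA block plus a peptide-acrylamide/DMA brush block), self-assembled into micelles in water. Particle diameter was measured by TEM imaging, and hydrodynamic diameter by DLS. TEM images were also taken after thermolysin treatment (thermolysin cleaves the Gly–Leu amide bond of the peptide side chains).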

thermolysin, sequence (P00800 233-548, species assumed): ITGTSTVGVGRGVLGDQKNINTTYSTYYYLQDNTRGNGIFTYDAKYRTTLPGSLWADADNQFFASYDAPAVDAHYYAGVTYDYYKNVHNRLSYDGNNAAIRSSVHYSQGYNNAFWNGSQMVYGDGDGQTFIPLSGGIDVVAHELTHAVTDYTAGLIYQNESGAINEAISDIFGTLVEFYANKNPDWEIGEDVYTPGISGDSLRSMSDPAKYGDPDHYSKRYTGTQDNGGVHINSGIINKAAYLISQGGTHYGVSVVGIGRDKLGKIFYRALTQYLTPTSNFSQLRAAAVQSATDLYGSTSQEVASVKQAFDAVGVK

Substance: PMMA90-b-poly(PepAm21-co-DMA63) [P8]
- morphology change of micelles upon treatment with thermolysin (thermolysin; TEM and DLS, spherical micelles before treatment): underwent a phase transition into a worm-like phase
- change of particle diameter with deactivated thermolysin (thermolysin; same cleavage conditions, thermolysin pretreated with ethylenediaminetetraacetic acid, DLS): no change in diameter
- hydrodynamic diameter (DLS) ([1]; micelles in water, dynamic light scattering): 28 nm
- micelle diameter (TEM) ([1]; spherical micelles assembled in water, transmission electron microscope): 24 nm
